From ChEMBL document CHEMBL4610092, “Cytotoxic Nitrogenated Azaphilones from the Deep-Sea-Derived Fungus Chaetomium globosum MP4-S01-7” (J Nat Prod, 2020)

How the values were obtained:
[1] = test system: MGC-803; experiment: Cytotoxicity against human MGC803 cells assessed as reduction in cell viability measured after 72 hrs by CCK8 assay; format: functional, cell-based; details: MGC-803, 72 h
In short: (§1)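 MGC803 or AGS cells (RPMI 1640, 10% FBS, 5% CO₂, 37 °C) plated at 3 × 10³ per well overnight, then exposed to 0.1–10 μM for 72 h. Viability was read by CCK8 absorbance at 450 nm, and IC₅₀ was calculated from the concentration series.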

[2] = test system: AGS; experiment: Cytotoxicity against human AGS cells assessed as reduction in cell viability measured after 72 hrs by CCK8 assay; format: functional, cell-based; in short: as §1
[3] = test system: MGC-803; experiment: Induction of apoptosis in human MGC803 cells measured after 48 hrs FITC-A/PE-A staining based flow cytometry; format: functional, cell-based
[4] = test system: AGS; experiment: Induction of apoptosis in human AGS cells measured after 48 hrs FITC-A/PE-A staining based flow cytometry; format: functional, cell-based
[5] = test system: MGC-803; experiment: Induction of apoptosis in human MGC803 cells assessed as viable cells at 0.2 uM measured after 48 hrs FITC-A/PE-A staining based flow cytometry (reference value: 94.89 to 96.41%); format: functional; details: MGC-803, 48 h, read-out: Activity
[6] = test system: MGC-803; experiment: Induction of apoptosis in human MGC803 cells assessed as early apoptotic cells at 0.2 uM measured after 48 hrs FITC-A/PE-A staining based flow cytometry (reference value: 0.59 to 3.54%); format: functional
[7] = test system: MGC-803; experiment: Induction of apoptosis in human MGC803 cells assessed as late apoptotic cells at 0.2 uM measured after 48 hrs FITC-A/PE-A staining based flow cytometry (reference value: 0.9 to 2.18%); format: functional
[8] = test system: MGC-803; experiment: Induction of apoptosis in human MGC803 cells assessed as necrotic cells at 0.2 uM measured after 48 hrs FITC-A/PE-A staining based flow cytometry (reference value: 0.9 to 2.18%); format: functional
[9] = test system: MGC-803; experiment: Induction of apoptosis in human MGC803 cells assessed as viable cells at 0.5 uM measured after 48 hrs FITC-A/PE-A staining based flow cytometry (reference value: 94.89 to 96.41%); format: functional; details: MGC-803, 48 h, read-out: Activity
[10] = test system: MGC-803; experiment: Induction of apoptosis in human MGC803 cells assessed as early apoptotic cells at 0.5 uM measured after 48 hrs FITC-A/PE-A staining based flow cytometry (reference value: 0.59 to 3.54%); format: functional
[11] = test system: MGC-803; experiment: Induction of apoptosis in human MGC803 cells assessed as late apoptotic cells at 0.5 uM measured after 48 hrs FITC-A/PE-A staining based flow cytometry (reference value: 0.9 to 2.18%); format: functional
[12] = test system: MGC-803; experiment: Induction of apoptosis in human MGC803 cells assessed as necrotic cells at 0.5 uM measured after 48 hrs FITC-A/PE-A staining based flow cytometry (reference value: 0.9 to 2.18%); format: functional
[13] = test system: MGC-803; experiment: Induction of apoptosis in human MGC803 cells assessed as viable cells at 1 uM measured after 48 hrs FITC-A/PE-A staining based flow cytometry (reference value: 94.89 to 96.41%); format: functional; details: MGC-803, 48 h, read-out: Activity
[14] = test system: MGC-803; experiment: Induction of apoptosis in human MGC803 cells assessed as early apoptotic cells at 1 uM measured after 48 hrs FITC-A/PE-A staining based flow cytometry (reference value: 0.59 to 3.54%); format: functional
[15] = test system: MGC-803; experiment: Induction of apoptosis in human MGC803 cells assessed as late apoptotic cells at 1 uM measured after 48 hrs FITC-A/PE-A staining based flow cytometry (reference value: 0.67 to 0.82%); format: functional
[16] = test system: MGC-803; experiment: Induction of apoptosis in human MGC803 cells assessed as necrotic cells at 1 uM measured after 48 hrs FITC-A/PE-A staining based flow cytometry (reference value: 0.9 to 2.18%); format: functional
[17] = test system: AGS; experiment: Induction of apoptosis in human AGS cells assessed as viable cells at 0.2 uM measured after 48 hrs FITC-A/PE-A staining based flow cytometry (reference value: 92.05 to 93.85%); format: functional; details: read-out: Activity
[18] = test system: AGS; experiment: Induction of apoptosis in human AGS cells assessed as early apoptotic cells at 0.2 uM measured after 48 hrs FITC-A/PE-A staining based flow cytometry (reference value: 1.77 to 2.91%); format: functional
[19] = test system: AGS; experiment: Induction of apoptosis in human AGS cells assessed as late apoptotic cells at 0.2 uM measured after 48 hrs FITC-A/PE-A staining based flow cytometry (reference value: 1.89 to 3.49%); format: functional
[20] = test system: AGS; experiment: Induction of apoptosis in human AGS cells assessed as necrotic cells at 0.2 uM measured after 48 hrs FITC-A/PE-A staining based flow cytometry (reference value: 1.35 to 2.69%); format: functional
[21] = test system: AGS; experiment: Induction of apoptosis in human AGS cells assessed as viable cells at 0.5 uM measured after 48 hrs FITC-A/PE-A staining based flow cytometry (reference value: 92.05 to 93.85%); format: functional; details: read-out: Activity
[22] = test system: AGS; experiment: Induction of apoptosis in human AGS cells assessed as early apoptotic cells at 0.5 uM measured after 48 hrs FITC-A/PE-A staining based flow cytometry (reference value: 1.77 to 2.91%); format: functional
[23] = test system: AGS; experiment: Induction of apoptosis in human AGS cells assessed as late apoptotic cells at 0.5 uM measured after 48 hrs FITC-A/PE-A staining based flow cytometry (reference value: 1.89 to 3.49%); format: functional
[24] = test system: AGS; experiment: Induction of apoptosis in human AGS cells assessed as necrotic cells at 0.5 uM measured after 48 hrs FITC-A/PE-A staining based flow cytometry (reference value: 1.35 to 2.69%); format: functional
[25] = test system: AGS; experiment: Induction of apoptosis in human AGS cells assessed as viable cells at 1 uM measured after 48 hrs FITC-A/PE-A staining based flow cytometry (reference value: 92.05 to 93.85%); format: functional; details: read-out: Activity
[26] = test system: AGS; experiment: Induction of apoptosis in human AGS cells assessed as early apoptotic cells at 1 uM measured after 48 hrs FITC-A/PE-A staining based flow cytometry (reference value: 1.77 to 2.91%); format: functional
[27] = test system: AGS; experiment: Induction of apoptosis in human AGS cells assessed as late apoptotic cells at 1 uM measured after 48 hrs FITC-A/PE-A staining based flow cytometry (reference value: 1.89 to 3.49%); format: functional
[28] = test system: AGS; experiment: Induction of apoptosis in human AGS cells assessed as necrotic cells at 1 uM measured after 48 hrs FITC-A/PE-A staining based flow cytometry (reference value: 1.35 to 2.69%); format: functional
[29] = test system: MGC-803; experiment: Induction of apoptosis in human MGC803 cells assessed as viable cells at 5 uM measured after 48 hrs FITC-A/PE-A staining based flow cytometry (reference value: 94.89 to 96.41%); format: functional; details: MGC-803, 48 h, read-out: Activity
[30] = test system: MGC-803; experiment: Induction of apoptosis in human MGC803 cells assessed as early apoptotic cells at 5 uM measured after 48 hrs FITC-A/PE-A staining based flow cytometry (reference value: 0.59 to 3.54%); format: functional
[31] = test system: MGC-803; experiment: Induction of apoptosis in human MGC803 cells assessed as late apoptotic cells at 5 uM measured after 48 hrs FITC-A/PE-A staining based flow cytometry (reference value: 0.67 to 0.82%); format: functional
[32] = test system: MGC-803; experiment: Induction of apoptosis in human MGC803 cells assessed as necrotic cells at 5 uM measured after 48 hrs FITC-A/PE-A staining based flow cytometry (reference value: 0.9 to 2.18%); format: functional
[33] = test system: AGS; experiment: Induction of apoptosis in human AGS cells assessed as viable cells at 5 uM measured after 48 hrs FITC-A/PE-A staining based flow cytometry (reference value: 92.05 to 93.85%); format: functional; details: read-out: Activity
[34] = test system: AGS; experiment: Induction of apoptosis in human AGS cells assessed as early apoptotic cells at 5 uM measured after 48 hrs FITC-A/PE-A staining based flow cytometry (reference value: 1.77 to 2.91%); format: functional
[35] = test system: AGS; experiment: Induction of apoptosis in human AGS cells assessed as late apoptotic cells at 5 uM measured after 48 hrs FITC-A/PE-A staining based flow cytometry (reference value: 1.89 to 3.49%); format: functional
[36] = test system: AGS; experiment: Induction of apoptosis in human AGS cells assessed as necrotic cells at 5 uM measured after 48 hrs FITC-A/PE-A staining based flow cytometry (reference value: 1.35 to 2.69%); format: functional
[37] = test system: MGC-803; experiment: Cell cycle arrest in human MGC803 cells assessed as increase in accumulation at G1-phase measured after 24 hrs by propidium iodide staining based flow cytometry; format: functional
[38] = test system: MGC-803; experiment: Cell cycle arrest in human MGC803 cells assessed as accumulation at G1-phase at 0.2 uM measured after 24 hrs by propidium iodide staining based flow cytometry (reference value: 45%); format: functional
[39] = test system: MGC-803; experiment: Cell cycle arrest in human MGC803 cells assessed as accumulation at S-phase at 0.2 uM measured after 24 hrs by propidium iodide staining based flow cytometry (reference value: 33%); format: functional
[40] = test system: MGC-803; experiment: Cell cycle arrest in human MGC803 cells assessed as accumulation at G2/M-phase at 0.2 uM measured after 24 hrs by propidium iodide staining based flow cytometry (reference value: 22%); format: functional
[41] = test system: MGC-803; experiment: Cell cycle arrest in human MGC803 cells assessed as accumulation at G1-phase at 0.5 uM measured after 24 hrs by propidium iodide staining based flow cytometry (reference value: 45%); format: functional
[42] = test system: MGC-803; experiment: Cell cycle arrest in human MGC803 cells assessed as accumulation at S-phase at 0.5 uM measured after 24 hrs by propidium iodide staining based flow cytometry (reference value: 33%); format: functional
[43] = test system: MGC-803; experiment: Cell cycle arrest in human MGC803 cells assessed as accumulation at G2/M-phase at 0.5 uM measured after 24 hrs by propidium iodide staining based flow cytometry (reference value: 22%); format: functional
[44] = test system: MGC-803; experiment: Cell cycle arrest in human MGC803 cells assessed as accumulation at G1-phase at 1 uM measured after 24 hrs by propidium iodide staining based flow cytometry (reference value: 45%); format: functional
[45] = test system: MGC-803; experiment: Cell cycle arrest in human MGC803 cells assessed as accumulation at S-phase at 1 uM measured after 24 hrs by propidium iodide staining based flow cytometry (reference value: 33%); format: functional
[46] = test system: MGC-803; experiment: Cell cycle arrest in human MGC803 cells assessed as accumulation at G2/M-phase at 1 uM measured after 24 hrs by propidium iodide staining based flow cytometry (reference value: 22%); format: functional

CC[C@H](C)/C=C/C1=CC2=C(Cl)C(=O)[C@@]3(C)OC(=O)C(C(=O)[C@H](C)[C@@H](C)O)=C3C2=CN1C/C=C(\C)CCC=C(C)C
IC50 [1]: 780 nM
IC50 [2]: 120 nM
Activity [3]: Dose-dependent effect
Activity [4]: Dose-dependent effect
viability at 0.2 µM [5]: 96.1%
Activity [6]: 2.79%
Activity [7]: 0.41%
Activity [8]: 0.7%
viability at 0.5 µM [9]: 96.1%
Activity [10]: 2.55%
Activity [11]: 0.63%
Activity [12]: 0.73%
viability at 1 µM [13]: 85%
Activity [14]: 1.33%
Activity [15]: 6.91%
Activity [16]: 6.78%
viability at 0.2 µM [17]: 89.6%
Activity [18]: 3.16%
Activity [19]: 4.34%
Activity [20]: 2.94%
viability at 0.5 µM [21]: 88.1%
Activity [22]: 3.49%
Activity [23]: 5.54%
Activity [24]: 2.92%
viability at 1 µM [25]: 53.3%
Activity [26]: 18.59%
Activity [27]: 23.07%
Activity [28]: 5.05%
viability at 5 µM [29]: 6.51%
Activity [30]: 0.25%
Activity [31]: 91.5%
Activity [32]: 1.74%
viability at 5 µM [33]: 9.55%
Activity [34]: 2.33%
Activity [35]: 86.44%
Activity [36]: 1.67%

CC[C@H](C)/C=C/C1=CC2=C(Cl)C(=O)[C@@]3(C)OC(=O)C(C(=O)[C@@H](C)[C@@H](C)O)=C3C2=CO1 [CHAETOVIRIDIN A]
IC50 [1]: > 10000 nM
IC50 [2]: > 10000 nM

CC[C@H](C)/C=C/C1=CC2=C(Cl)C(=O)[C@@]3(C)OC(=O)C(C(=O)[C@@H](C)[C@@H](C)O)=C3C2=CN1C/C=C(\C)CCC=C(C)C
IC50 [1]: 460 nM
IC50 [2]: 620 nM
Activity [37]: Dose-dependent effect
Activity [38]: 48%
Activity [39]: 30%
Activity [40]: 23%
Activity [41]: 48%
Activity [42]: 28%
Activity [43]: 24%
Activity [44]: 58%
Activity [45]: 32%
Activity [46]: 9.4%
Activity [3]: Dose-dependent effect
Activity [4]: Dose-dependent effect
viability at 0.2 µM [5]: 90.7%
Activity [6]: 2.96%
Activity [7]: 2.23%
Activity [8]: 4.06%
viability at 0.5 µM [9]: 91.3%
Activity [10]: 2.65%
Activity [11]: 2.85%
Activity [12]: 3.23%
viability at 1 µM [13]: 71.7%
Activity [14]: 4.16%
Activity [15]: 18.17%
Activity [16]: 6.01%
viability at 0.2 µM [17]: 93.2%
Activity [18]: 2.78%
Activity [19]: 2.69%
Activity [20]: 1.37%
viability at 0.5 µM [21]: 88.2%
Activity [22]: 5.89%
Activity [23]: 3.01%
Activity [24]: 2.85%
viability at 1 µM [25]: 45%
Activity [26]: 16.5%
Activity [27]: 35.16%
Activity [28]: 3.36%
viability at 5 µM [29]: 20.1%
Activity [30]: 6.2%
Activity [31]: 68.63%
Activity [32]: 5.03%
viability at 5 µM [33]: 8.93%
Activity [34]: 1.86%
Activity [35]: 86.77%
Activity [36]: 2.44%
